Laboratory results: ChEMBL document CHEMBL1135398, “Methanocarba modification of uracil and adenine nucleotides: high potency of Northern ring conformation at P2Y1, P2Y2, P2Y4, and P2Y11 but not P2Y6 receptors” (J Med Chem, 2002)
Activity calls are given as the source filed them. No cut-off for these calls is given here.

Legend:
Format in all cases: functional
P2Y purinoceptor 6 [1] = target: T1, P2Y purinoceptor 6 (Homo sapiens, UniProt Q15077); assay: Measure of Agonist Potency at human P2Y purinoceptor 6 (hP2Y6) stably expressed in […] astrocytoma cell; NE means no effect at 100 uM
T1 sequence (Q15077 whole entry): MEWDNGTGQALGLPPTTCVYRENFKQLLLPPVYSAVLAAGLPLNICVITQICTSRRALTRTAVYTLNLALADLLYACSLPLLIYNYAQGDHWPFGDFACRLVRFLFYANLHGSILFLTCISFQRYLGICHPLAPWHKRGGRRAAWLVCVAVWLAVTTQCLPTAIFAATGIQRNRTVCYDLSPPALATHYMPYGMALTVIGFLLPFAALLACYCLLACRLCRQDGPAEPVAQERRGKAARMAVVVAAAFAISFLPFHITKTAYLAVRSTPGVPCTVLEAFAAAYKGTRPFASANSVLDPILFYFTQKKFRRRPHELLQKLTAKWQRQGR
Procedure, shortened: (§1)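 1321N1 cells stably expressing the human receptor were labelled overnight with 1 μCi [³H]myo-inositol per well in inositol-free DMEM. [³H]inositol phosphate formation was then measured over 10 min at 37 °C with 10 mM LiCl. EC50 came from a four-parameter logistic fit of full concentration-effect curves, averaged over 3–8 independent curves.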

[2] = target: T2, P2Y purinoceptor 11 (Homo sapiens) (UniProt Q96G91); assay: Measure of Agonist Potency at human P2Y purinoceptor 11 (hP2Y11) stably expressed in […] astrocytoma cell at 10 uM
T2 sequence (whole entry): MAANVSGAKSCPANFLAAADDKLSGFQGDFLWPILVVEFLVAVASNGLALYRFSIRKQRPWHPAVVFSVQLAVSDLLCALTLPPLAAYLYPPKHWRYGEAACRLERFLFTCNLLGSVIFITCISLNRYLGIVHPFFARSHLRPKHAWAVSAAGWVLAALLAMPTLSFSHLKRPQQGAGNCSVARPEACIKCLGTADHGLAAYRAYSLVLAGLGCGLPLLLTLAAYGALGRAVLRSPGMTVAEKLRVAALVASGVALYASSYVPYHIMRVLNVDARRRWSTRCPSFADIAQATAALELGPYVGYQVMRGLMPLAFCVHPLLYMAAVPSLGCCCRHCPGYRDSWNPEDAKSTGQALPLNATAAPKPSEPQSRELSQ

P2Y purinoceptor 1 [3] = target: P2Y purinoceptor 1 (Meleagris gallopavo, UniProt P49652); assay: Measure of Agonist Potency at turkey Purinoceptor P2Y1 stably expressed in 131N1 astrocytoma cell
P2Y purinoceptor 1 (Meleagris gallopavo, UniProt P49652), sequence (P49652 whole entry): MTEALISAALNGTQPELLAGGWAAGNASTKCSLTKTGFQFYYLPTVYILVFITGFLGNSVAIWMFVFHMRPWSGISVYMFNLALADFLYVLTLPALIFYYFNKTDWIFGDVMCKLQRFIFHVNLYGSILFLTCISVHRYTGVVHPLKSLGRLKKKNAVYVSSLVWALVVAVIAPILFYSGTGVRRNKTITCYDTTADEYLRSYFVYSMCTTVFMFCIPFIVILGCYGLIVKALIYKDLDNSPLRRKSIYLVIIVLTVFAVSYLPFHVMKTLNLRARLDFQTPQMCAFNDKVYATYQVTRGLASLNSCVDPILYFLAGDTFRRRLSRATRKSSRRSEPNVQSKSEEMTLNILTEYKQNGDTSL

P2Y purinoceptor 4 [4] = target: T3, P2Y purinoceptor 4 (Homo sapiens, UniProt P51582); assay: Measure of % Agonist Potency at human P2Y purinoceptor 4 (hP2Y4) stably expressed in […] astrocytoma cell at 10 uM
T3 sequence (P51582 whole entry): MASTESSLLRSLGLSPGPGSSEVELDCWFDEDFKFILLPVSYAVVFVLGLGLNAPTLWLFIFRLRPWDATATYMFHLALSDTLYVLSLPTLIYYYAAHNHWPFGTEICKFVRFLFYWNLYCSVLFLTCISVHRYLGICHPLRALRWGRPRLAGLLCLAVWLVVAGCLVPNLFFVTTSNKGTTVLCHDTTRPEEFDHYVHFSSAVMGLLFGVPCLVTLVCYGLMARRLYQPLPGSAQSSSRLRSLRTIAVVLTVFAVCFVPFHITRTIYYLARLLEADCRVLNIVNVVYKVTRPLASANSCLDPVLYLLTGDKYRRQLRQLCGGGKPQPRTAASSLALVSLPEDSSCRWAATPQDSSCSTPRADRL

P2Y purinoceptor 2 = P2Y purinoceptor 2 (Homo sapiens, UniProt P41231); assay: Measure of Agonist Potency at human P2Y purinoceptor 2 (hP2Y2) stably expressed in […] astrocytoma cell; procedure, shortened: as §1
P2Y purinoceptor 2, sequence (P41231 whole entry): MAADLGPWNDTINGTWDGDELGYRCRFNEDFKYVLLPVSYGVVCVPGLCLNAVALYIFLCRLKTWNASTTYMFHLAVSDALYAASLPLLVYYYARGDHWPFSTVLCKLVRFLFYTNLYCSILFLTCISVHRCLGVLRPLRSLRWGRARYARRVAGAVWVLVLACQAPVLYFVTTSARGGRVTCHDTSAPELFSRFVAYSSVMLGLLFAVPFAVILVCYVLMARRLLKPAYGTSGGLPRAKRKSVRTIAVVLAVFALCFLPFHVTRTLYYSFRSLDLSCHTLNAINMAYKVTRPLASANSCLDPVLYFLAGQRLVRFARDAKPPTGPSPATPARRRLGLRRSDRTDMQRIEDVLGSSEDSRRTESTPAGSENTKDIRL

[5] = target: T2, P2Y purinoceptor 11 (Homo sapiens); assay: Measure of Agonist Potency at human P2Y purinoceptor 11 (hP2Y11) stably expressed in […] astrocytoma cell at 10 uM; NE means no effect at 100 uM
P2Y purinoceptor 4 [6] = target: T3, P2Y purinoceptor 4; assay: Measure of Agonist Potency at human P2Y purinoceptor 4 (hP2Y4) stably expressed in […] astrocytoma cell; NE means no effect at 100 uM; procedure, shortened: as §1
P2Y purinoceptor 1 [7] = target: P2Y purinoceptor 1 (Homo sapiens, UniProt P47900); assay: Measure of Agonist Potency at human P2Y purinoceptor 1 (hP2Y1) stably expressed in […] astrocytoma cell; procedure, shortened: as §1
P2Y purinoceptor 1 (Homo sapiens, UniProt P47900), sequence (P47900 whole entry): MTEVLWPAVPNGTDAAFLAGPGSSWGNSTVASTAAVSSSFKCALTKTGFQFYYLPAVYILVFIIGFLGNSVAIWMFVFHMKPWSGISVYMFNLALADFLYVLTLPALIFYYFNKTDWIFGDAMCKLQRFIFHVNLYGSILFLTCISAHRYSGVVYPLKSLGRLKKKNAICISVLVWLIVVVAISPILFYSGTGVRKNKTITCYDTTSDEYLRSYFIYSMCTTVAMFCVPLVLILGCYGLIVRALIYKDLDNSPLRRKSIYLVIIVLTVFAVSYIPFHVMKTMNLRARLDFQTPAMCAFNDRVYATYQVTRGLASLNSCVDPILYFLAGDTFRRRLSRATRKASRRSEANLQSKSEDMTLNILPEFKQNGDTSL

[8] = target: P2Y purinoceptor 1 (Meleagris gallopavo) (UniProt P49652); assay: Measure of Agonist Potency at turkey Purinoceptor P2Y1 stably expressed in […] astrocytoma cell; NE means no effect at 100 uM
P2Y purinoceptor 1 (Meleagris gallopavo), sequence (P49652 whole entry): as the sequence (P49652 whole entry) above

P2Y purinoceptor 6 [9] = target: T1, P2Y purinoceptor 6; assay: Measure of Agonist Potency at human P2Y purinoceptor 6 (hP2Y6) stably expressed in 131N1 astrocytoma cell
Procedure, shortened: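 Human P2Y6 stably expressed in 1321N1 astrocytoma cells; cells labelled overnight with 1 μCi/well [³H]myo-inositol in inositol-free DMEM. [³H]inositol phosphate formation measured next day over 10 min at 37 °C with 10 mM LiCl. Full concentration-effect curves fitted by four-parameter logistic equation; EC50 averaged from 3–8 independent curves (mean ± SE).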

P2Y purinoceptor 4 [10] = target: T3, P2Y purinoceptor 4; assay: Measure of Agonist Potency at human P2Y purinoceptor 4 (hP2Y4) stably expressed in 131N1 astrocytoma cell; procedure, shortened: as §1

SMILES: O=c1ccn(C2O[C@H](COP(=O)(O)O)[C@@H](O)[C@@H]2O)c(=O)[nH]1 (stereo partly specified)
- Agonist effect (P2Y purinoceptor 6 [1]): inactive

SMILES: Nc1ncnc2c1ncn2[C@H]1[C@H](O)[C@H](O)[C@]2(COP(=O)(O)OP(=O)(O)OP(=O)(O)O)C[C@H]12 (stereo in doubt; form 1)
- Activity [2]: 34.5%
- EC50 (P2Y purinoceptor 1 [3]): 14 nM
- Activity (P2Y purinoceptor 4 [4]): 32%
- EC50 (P2Y purinoceptor 2): 91 nM

SMILES: Nc1ncnc2c1ncn2[C@@H]1O[C@H](COP(=O)(O)O)[C@@H](O)[C@H]1O (stereo in doubt; form 4)
- NE [5]: inactive
- NE (P2Y purinoceptor 4 [6]): inactive

SMILES: Nc1ncnc2c1ncn2[C@@H]1O[C@H](COP(=O)(O)O)[C@@H](O)[C@H]1O (stereo in doubt; form 3) [ADENOSINE PHOSPHATE]
- EC50 (P2Y purinoceptor 1 [7]): 1500 nM
- EC50 (P2Y purinoceptor 1 [3]): 2800 nM

SMILES: Nc1ncnc2c1ncn2[C@@H]1O[C@H](COP(=O)(O)O)[C@@H](O)[C@H]1O (stereo in doubt; form 2)
- NE [8]: inactive

SMILES: O=c1ccn(C2C(O)C(O)C3(COP(=O)(O)O)CC23)c(=O)[nH]1 (stereo unspecified)
- Agonist effect (P2Y purinoceptor 6 [1]): inactive

SMILES: Nc1ncnc2c1ncn2[C@@H]1O[C@H](COP(=O)(O)O)[C@@H](O)[C@H]1O (stereo in doubt; form 4) [ADENOSINE PHOSPHATE]
- EC50 (P2Y purinoceptor 1 [7]): 7200 nM
- EC50 (P2Y purinoceptor 1 [3]): 3500 nM

SMILES: O=c1ccn([C@@H]2O[C@H](COP(=O)(O)OP(=O)(O)O)[C@@H](O)[C@H]2O)c(=O)[nH]1 [URIDINE_DIPHOSPHATE]
- EC50 (P2Y purinoceptor 6 [9]): 15 nM

SMILES: Nc1ncnc2c1ncn2[C@@H]1O[C@H](COP(=O)(O)O)[C@@H](O)[C@H]1O (stereo in doubt; form 1)
- NE [8]: inactive

SMILES: O=c1ccn(C2C(O)C(O)C3(COP(=O)(O)OP(=O)(O)O)CC23)c(=O)[nH]1 (stereo unspecified)
- Agonist effect (P2Y purinoceptor 6 [1]): inactive

SMILES: O=c1ccn([C@H]2[C@H](O)[C@H](O)[C@]3(COP(=O)(O)OP(=O)(O)OP(=O)(O)O)C[C@H]23)c(=O)[nH]1 (stereo in doubt; form 2) [N-METHANOCARBA-UTP]
- Agonist effect (P2Y purinoceptor 6 [1]): inactive
- NE [5]: inactive
- EC50 (P2Y purinoceptor 4 [10]): 85 nM
- EC50 (P2Y purinoceptor 2): 15.9 nM

SMILES: Nc1ncnc2c1ncn2[C@@]12C[C@H]1[C@H](COP(=O)(O)O)[C@@H](O)[C@H]2O
- NE [8]: inactive
